Experimental findings from ChEMBL document CHEMBL1141257, “Solanapyrone analogues from a Hawaiian fungicolous fungus” (J Nat Prod, 2007) are described below.

As usually defined, the MIC is the smallest concentration in the dilution series that meets the test's criterion for growth inhibition. Lower therefore signals a more susceptible organism. Usually IC50 stands for the point on the concentration scale where inhibition reaches its midpoint.

Test [1] has as its system Staphylococcus aureus. The test is described as follows: Antibacterial activity against Staphylococcus aureus ATCC 25923 at 50 ug/disk after 4 days. The test is classed as functional. The conditions noted are these: for zone of inhibition at 50 µg/disc: ATCC 25923, 96 h, read-out: IZ. Put shortly:
(§1)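 Standard agar disk diffusion assay with 50 μg loaded per disk. Zones were read after 4 days as clear zones of inhibition in mm. For S. aureus, the zone of reduced growth was also measured in mm.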

Test [2] has as its system Candida albicans. The test is described as follows: Antifungal activity against Candida albicans ATCC 14053. The test is classed as functional. The essentials: as §1
The next test concerns Escherichia coli. The experiment in a line: […] activity against Escherichia coli ATCC 25922. The test is classed as functional, organism-based. Put shortly:
as §1

Test [3] relates to Aspergillus flavus. The test is described as follows: Antifungal activity against Aspergillus flavus NRRL 6541 at 200 ug/disk after 4 days. It is filed as functional. The conditions noted are these: NRRL 6541, 96 h, read-out: IZ. Put shortly:
(§2)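 Disk diffusion assay with 200 μg applied per disk; the diameter of the growth-inhibition zone was read in mm, and persistence of the zone was followed over 4 days.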

Test [4] concerns Aspergillus flavus. The test is described as follows: Antifungal activity against Aspergillus flavus NRRL 6541. The test is classed as functional, organism-based. Put shortly: (§3)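 Disk diffusion assay against the fungus with 200 μg of compound per disk; zones of inhibition were read and followed over 4 days. A further evaluation reported MIC and IC50 values, with the antifungal standard run under the same protocols.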

The test system of test [5] is Fusarium verticillioides. The test is described as follows: Antifungal activity against Fusarium verticillioides NRRL 25457 at 200 ug/disk after 4 days. It is filed as functional. The conditions noted are these: NRRL 25457, 96 h, read-out: IZ. The essentials:
as §2

The test system of test [6] is Staphylococcus aureus. The experiment in a line: Antibacterial activity against Staphylococcus aureus ATCC 25923 assessed as zone of reduced growth at 50 ug/disk after 4 days. It is filed as functional. The following applies: ATCC 25923, 96 h, read-out: IZ. Put shortly:
as §1

Test [7] relates to Fusarium verticillioides. The experiment in a line: Antifungal activity against Fusarium verticillioides NRRL 25457. It is filed as functional, organism-based. Put shortly:
as §3

In test [8] the test system is Candida albicans. The experiment in a line: Antifungal activity against Candida albicans ATCC 14053 at 50 ug/disk. It is filed as functional. The following applies: read-out: IZ. Put shortly:
as §1

≈ marks a conversion by molar mass, not a printed value. Calls of active or inactive are those of the source.

For `COc1cc([C@@]2(C)[C@H]3[C@H](C=C[C@H]2C)CCC[C@@H]3C)oc(=O)c1CO`, the outcome with Staphylococcus aureus [1], with Candida albicans [2] and with Escherichia coli was inactive.
`COc1cc([C@@]2(C)[C@@H]3[C@@H](C)CCC[C@@H]3C=C[C@@H]2C)oc(=O)c1C=O` [SOLANAPYRONE J]: the zone of inhibition at 200 µg/disc in the test on Aspergillus flavus [3] and in the test on Fusarium verticillioides [5] was 30 mm each time. The zone of inhibition at 50 µg/disc came to 17 mm in the test on Staphylococcus aureus [1] and 21 mm in the test with Staphylococcus aureus [6]. In addition, the minimal inhibitory concentration (MIC) in the test with Aspergillus flavus [4] (Aspergillus flavus, NRRL 6541) amounted to 20 mg/L (≈ 60.5 µM); in the test on Fusarium verticillioides [7] (Fusarium verticillioides, NRRL 25457), 24 mg/L (≈ 72.6 µM). Moreover, the IC50 was determined as 8.6 mg/L (≈ 26 µM) in the test with Aspergillus flavus [4] (Aspergillus flavus, NRRL 6541, read-out: IC50) and 15 mg/L (≈ 45.4 µM) in the test on Fusarium verticillioides [7] (Fusarium verticillioides, NRRL 25457, read-out: IC50). The “inhibition zone (IZ)” value in the test with Candida albicans [2] stood at 19 mm.
On to NYSTATIN [listing 1 of 2 here], for which the IC50 is 5 mg/L in the test on Aspergillus flavus [4] and 3 mg/L in the test with Fusarium verticillioides [7].
Regarding `C[C@H]1CCC[C@@H]2C=C[C@H](C)[C@@](C)(C3=CC(=O)/C(=C/N)C(=O)O3)[C@H]12`, the outcome in the test on Staphylococcus aureus [1], with Candida albicans [2] and with Escherichia coli was inactive.
With `C[C@H]1CCC[C@@H]2C=C[C@H](C)[C@@](C)(C3=CC(=O)/C(=C\NCCO)C(=O)O3)[C@H]12` [SOLANAPYRONE K], the zone of inhibition at 50 µg/disc in the test on Staphylococcus aureus [1] is 9 mm. In the test on Candida albicans [2], the “inhibition zone (IZ)” value came to 13 mm.
For `CCCCC[C@@H](O)[C@H]1C(=O)O[C@H](C)[C@@H](O)/C=C/C=C/C=C/C=C/C=C(\C)[C@@H](O)C[C@H](O)C[C@H](O)C[C@H](O)C[C@H](O)C[C@H](O)C[C@@H]1O` [FILIPIN], the zone of inhibition at 50 µg/disc in the test with Candida albicans [8] was 23 mm.
Regarding NYSTATIN [listing 2 of 2 here], the minimal inhibitory concentration (MIC) in the test on Aspergillus flavus [4] and in the test on Fusarium verticillioides [7] was 10 mg/L each time.
